Results pooled from the literature.
Compare with care: the assays were run in different laboratories.
KIT V559D/V654A: Mast/stem cell growth factor receptor Kit (KIT, Homo sapiens, UniProt P10721, V559D/V654A)
KIT V559D: Mast/stem cell growth factor receptor Kit (KIT, Homo sapiens, UniProt P10721, V559D)
KIT D816V: Mast/stem cell growth factor receptor Kit (KIT, Homo sapiens, UniProt P10721, D816V)

Compound	target	effect on	action	technique	concentration	measurement	value
Cc1ccc(NC(=O)c2ccnc(C(F)(F)F)c2)cc1-c1cc(OCCO)nc(N2CCOCC2)c1	KIT V559D/V654A	binding	–	–	1 µM	remaining binding	91%
CCCCC(=O)Nc1ccc(-c2ccc3ncn(CCC)c(=O)c3c2)cn1	Mast/stem cell growth factor receptor Kit, autoinhibited (KIT, Homo sapiens, UniProt P10721)	binding	–	competition with immobilised ligand	0.5 µM	remaining binding	97%
COc1ccc2[nH]c3c4[nH]c5ccc(OC)cc5c4c4c(c3c2c1)C(=O)NC4=O	KIT V559D	binding	–	–	1 µM	remaining binding	9%
N#Cc1ccc(NC(=O)Nc2ccccc2)cc1	Mast/stem cell growth factor receptor Kit (KIT, Homo sapiens, UniProt P10721, T670I/V559D)	cell-free assay	–	competition with immobilised ligand	25 µM	remaining binding	57%
C=CC(=O)N1CCC([C@@H]2CCNc3c(C(N)=O)c(-c4ccc(Oc5ccccc5)cc4)nn32)CC1	Mast/stem cell growth factor receptor Kit (KIT, Homo sapiens, UniProt P10721, L576P)	enzyme activity	inhibitor	–	1 µM	inhibition	5%
COc1ccc2oc(-c3ccc4nc(N)oc4c3)c/c(=N\c3ccccc3NC(=O)CCN)c2c1	Mast/stem cell growth factor receptor Kit (KIT, Homo sapiens, UniProt P10721, V654A)	cell-free assay	–	–	1 µM	remaining signal	102%
CC#CC(=O)N1CCC[C@H]1c1nc(-c2ccc(C(=O)Nc3ccccn3)cc2)c2c(N)nccn12	KIT V559D/V654A	enzyme activity	inhibitor	–	1 µM	inhibition	0%
CN1CCN(C(=O)c2ccc(NC(=O)Nc3ccc(N(C)c4ccnc(Nc5ccc(CS(C)(=O)=O)cc5)n4)cc3)cc2)CC1	KIT D816V	binding	–	–	1 µM	remaining binding	23%
CO[C@@H]1[C@H](N(C)C(=O)c2ccccc2)C[C@H]2O[C@]1(C)n1c3ccccc3c3c4c(c5c6ccccc6n2c5c31)C(=O)NC4	KIT D816V	enzyme activity	inhibitor	–	1 µM	inhibition	96%
C1=C/COCc2cc(ccc2OCCN2CCCC2)Nc2nccc(n2)-c2cccc(c2)COC/1	KIT V559D	binding	–	–	0.1 µM	remaining binding	3.7%
C[C@H]1CC[C@H](n2c3cnccc3c3cnc(Nc4ccc5c(n4)CCN(C(=O)CO)C5)nc32)CC1	KIT D816V	cell-free assay	–	–	1 µM	remaining signal	3.6%
C#Cc1cnc(Nc2ccnc(CO)c2)nc1Nc1ccccc1S(C)(=O)=NC#N (stereo not drawn)	Mast/stem cell growth factor receptor Kit (KIT, Homo sapiens, UniProt P10721)	cell-free assay	–	–	1 µM	remaining signal	73%
